Reference: PMC3349182 (British Journal of Cancer, 2012)

Tested on: patients with advanced, refractory solid tumours
Assay: Phase I dose escalation: toxicity
Assay type: in vivo, human
Settings: treatment-related
In short: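 Oral dosing was once daily in 28-day cycles, escalating by an accelerated design from 0.2 mg/day. Toxicity was graded by NCI CTC v3.0. During cycle 1, patients had weekly examination, blood pressure, full blood count, biochemistry and urinalysis, plus ECGs on days 1 and 8. DLT covered drug-related toxicity in cycle 1: grade ⩾3 toxicity, repeated grade 2 toxicity needing dose reduction, or <75% of planned dose given. The MTD was the highest dose with ≤1/6 patients having a DLT, and 12 more patients were treated at the MTD.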

For `COc1cc2nccc(Oc3ccc(NC(=O)NC4CC4)c(Cl)c3)c2cc1C(N)=O` [E7080], the “Anorexia (all grades), % of patients” value (0.2–6.4 mg (n=21)) was 10%, the “Anorexia (all grades), n patients” value (0.2–6.4 mg (n=21)) was 2 and the “Constipation (all grades), % of patients” value (0.2–6.4 mg (n=21)) was 10%. The “Constipation (all grades), n patients” value (0.2–6.4 mg (n=21)) was 2, the “Diarrhoea (all grades), n patients” value (0.2–6.4 mg (n=21)) was 4 and the “Dry skin (all grades), % of patients” value (0.2–6.4 mg (n=21)) was 5%. For the same compound, the “Dry skin (all grades), n patients” value (0.2–6.4 mg (n=21)) was 1, the “Dysphonia (all grades), % of patients” value (0.2–6.4 mg (n=21)) was 0% and the “Dysphonia (all grades), n patients” value (0.2–6.4 mg (n=21)) was 0. For the same compound, the “Fatigue (all grades), % of patients” value (0.2–6.4 mg (n=21)) was 10%, the “Fatigue (all grades), n patients” value (0.2–6.4 mg (n=21)) was 2 and the “Headache (all grades), % of patients” value (0.2–6.4 mg (n=21)) was 0%. The “Headache (all grades), n patients” value (0.2–6.4 mg (n=21)) was 0, the “Hypertension (all grades), % of patients” value (0.2–6.4 mg (n=21)) was 10% and the “Hypertension (all grades), n patients” value (0.2–6.4 mg (n=21)) was 2. The “Hypertension Grade 1, % of patients” value (0.2–6.4 mg (n=21)) was 5%, the “Hypertension Grade 1, n patients” value (0.2–6.4 mg (n=21)) was 1 and the “Hypertension Grade 2, % of patients” value (0.2–6.4 mg (n=21)) was 0%. The “Hypertension Grade 2, n patients” value (0.2–6.4 mg (n=21)) was 0, the “Hypertension Grade 3, % of patients” value (0.2–6.4 mg (n=21)) was 5% and the “Hypertension Grade 3, n patients” value (0.2–6.4 mg (n=21)) was 1. The “Lethargy (all grades), % of patients” value (0.2–6.4 mg (n=21)) was 14%, the “Lethargy (all grades), n patients” value (0.2–6.4 mg (n=21)) was 3 and the “Nausea (all grades), % of patients” value (0.2–6.4 mg (n=21)) was 38%. The “Nausea (all grades), n patients” value (0.2–6.4 mg (n=21)) was 8, the “Proteinuria (all grades), % of patients” value (0.2–6.4 mg (n=21)) was 14% and the “Proteinuria (all grades), n patients” value (0.2–6.4 mg (n=21)) was 3. For the same compound, the “Proteinuria Grade 1, % of patients” value (0.2–6.4 mg (n=21)) was 0%, the “Proteinuria Grade 1, n patients” value (0.2–6.4 mg (n=21)) was 0 and the “Proteinuria Grade 2, % of patients” value (0.2–6.4 mg (n=21)) was 14%. For the same compound, the “Proteinuria Grade 2, n patients” value (0.2–6.4 mg (n=21)) was 3, the “Proteinuria Grade 3, % of patients” value (0.2–6.4 mg (n=21)) was 0% and the “Proteinuria Grade 3, n patients” value (0.2–6.4 mg (n=21)) was 0. The “Stomatitis (all grades), % of patients” value (0.2–6.4 mg (n=21)) was 5%, the “Stomatitis (all grades), n patients” value (0.2–6.4 mg (n=21)) was 1 and the “Vomiting (all grades), n patients” value (0.2–6.4 mg (n=21)) was 7. The “Abdominal pain (all grades), % of patients” value (12–20 mg (n=30)) was 7%, the “Abdominal pain (all grades), n patients” value (12–20 mg (n=30)) was 2 and the “Anorexia (all grades), % of patients” value (12–20 mg (n=30)) was 17%. For the same compound, the “Anorexia (all grades), n patients” value (12–20 mg (n=30)) was 5, the “Constipation (all grades), % of patients” value (12–20 mg (n=30)) was 10% and the “Constipation (all grades), n patients” value (12–20 mg (n=30)) was 3. For the same compound, the “Diarrhoea (all grades), n patients” value (12–20 mg (n=30)) was 8, the “Dry skin (all grades), % of patients” value (12–20 mg (n=30)) was 10% and the “Dry skin (all grades), n patients” value (12–20 mg (n=30)) was 3. For the same compound, the “Dysphonia (all grades), % of patients” value (12–20 mg (n=30)) was 13%, the “Dysphonia (all grades), n patients” value (12–20 mg (n=30)) was 4 and the “Fatigue (all grades), % of patients” value (12–20 mg (n=30)) was 23%. The “Fatigue (all grades), n patients” value (12–20 mg (n=30)) was 7, the “Headache (all grades), % of patients” value (12–20 mg (n=30)) was 7% and the “Headache (all grades), n patients” value (12–20 mg (n=30)) was 2. For the same compound, the “Hypertension (all grades), % of patients” value (12–20 mg (n=30)) was 40%, the “Hypertension (all grades), n patients” value (12–20 mg (n=30)) was 12 and the “Hypertension Grade 1, % of patients” value (12–20 mg (n=30)) was 7%. The “Hypertension Grade 1, n patients” value (12–20 mg (n=30)) was 2, the “Hypertension Grade 2, % of patients” value (12–20 mg (n=30)) was 23% and the “Hypertension Grade 2, n patients” value (12–20 mg (n=30)) was 7. The “Hypertension Grade 3, % of patients” value (12–20 mg (n=30)) was 10%, the “Hypertension Grade 3, n patients” value (12–20 mg (n=30)) was 3 and the “Lethargy (all grades), % of patients” value (12–20 mg (n=30)) was 17%. For the same compound, the “Lethargy (all grades), n patients” value (12–20 mg (n=30)) was 5, the “Nausea (all grades), % of patients” value (12–20 mg (n=30)) was 17% and the “Nausea (all grades), n patients” value (12–20 mg (n=30)) was 5. The “Proteinuria (all grades), n patients” value (12–20 mg (n=30)) was 8, the “Proteinuria Grade 1, % of patients” value (12–20 mg (n=30)) was 0% and the “Proteinuria Grade 1, n patients” value (12–20 mg (n=30)) was 0. For the same compound, the “Proteinuria Grade 2, % of patients” value (12–20 mg (n=30)) was 20%, the “Proteinuria Grade 3, % of patients” value (12–20 mg (n=30)) was 7% and the “Proteinuria Grade 3, n patients” value (12–20 mg (n=30)) was 2. For the same compound, the “Stomatitis (all grades), % of patients” value (12–20 mg (n=30)) was 20%, the “Vomiting (all grades), % of patients” value (12–20 mg (n=30)) was 10% and the “Vomiting (all grades), n patients” value (12–20 mg (n=30)) was 3. The “Abdominal pain (all grades), % of patients” value (Total (n=82)) was 11%, the “Abdominal pain (all grades), n patients” value (Total (n=82)) was 9 and the “Anorexia (all grades), % of patients” value (Total (n=82)) was 17%. For the same compound, the “Anorexia (all grades), n patients” value (Total (n=82)) was 14, the “Constipation (all grades), % of patients” value (Total (n=82)) was 17% and the “Constipation (all grades), n patients” value (Total (n=82)) was 14. For the same compound, the “Diarrhoea (all grades), n patients” value (Total (n=82)) was 28, the “Dry skin (all grades), % of patients” value (Total (n=82)) was 20% and the “Dry skin (all grades), n patients” value (Total (n=82)) was 16. The “Dysphonia (all grades), % of patients” value (Total (n=82)) was 22%, the “Dysphonia (all grades), n patients” value (Total (n=82)) was 18 and the “Fatigue (all grades), % of patients” value (Total (n=82)) was 18%. For the same compound, the “Fatigue (all grades), n patients” value (Total (n=82)) was 15, the “Headache (all grades), % of patients” value (Total (n=82)) was 13% and the “Headache (all grades), n patients” value (Total (n=82)) was 11. The “Hypertension (all grades), % of patients” value (Total (n=82)) was 40%, the “Hypertension Grade 1, % of patients” value (Total (n=82)) was 7% and the “Hypertension Grade 2, % of patients” value (Total (n=82)) was 22%. The “Hypertension Grade 2, n patients” value (Total (n=82)) was 18, the “Hypertension Grade 3, % of patients” value (Total (n=82)) was 11% and the “Lethargy (all grades), % of patients” value (Total (n=82)) was 23%. For the same compound, the “Nausea (all grades), % of patients” value (Total (n=82)) was 37%, the “Proteinuria (all grades), % of patients” value (Total (n=82)) was 26% and the “Proteinuria (all grades), n patients” value (Total (n=82)) was 21. For the same compound, the “Proteinuria Grade 1, % of patients” value (Total (n=82)) was 0%, the “Proteinuria Grade 1, n patients” value (Total (n=82)) was 0 and the “Proteinuria Grade 2, % of patients” value (Total (n=82)) was 18%. The “Proteinuria Grade 2, n patients” value (Total (n=82)) was 15, the “Proteinuria Grade 3, % of patients” value (Total (n=82)) was 7% and the “Stomatitis (all grades), % of patients” value (Total (n=82)) was 32%. For the same compound, the “Stomatitis (all grades), n patients” value (Total (n=82)) was 26 and the “Vomiting (all grades), % of patients” value (Total (n=82)) was 23%.
